Source: PubChem BioAssay
Active and inactive are the calls of the source.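 Rule for the calls, unless noted: active = duplicate-averaged activation above buffer control mean plus 5 SD of those controls; inactive = the rest.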

Legend:
[1] = nonspecific flux increase, KCNQ1-free cells – parental CHO cells, counter-screen for KCNQ1 potentiator project (AID 493006); conditions: parental CHO-K1 cells, FluxOR thallium flux, at 10 µM; active compounds read high
How it was run: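 Assay system: parental CHO-K1 cells lacking KCNQ1, loaded with FluxOR thallium dye; timing: dye 90 min RT, compound 20 min RT; signal: kinetic thallium-flux fluorescence; repeats: duplicate wells per compound, percent values averaged; benchmarks: buffer and R-L3 controls; reagent: Potassium/thallium depolarization pulse; read-out: fluorescence change ratio scaled 0% buffer, 100% R-L3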

[2] = target: Potassium voltage-gated channel subfamily KQT member 1 (Homo sapiens) (UniProt P51787); test: enhancement of KCNQ1 channel thallium flux – FluxOR thallium flux, CHO cells, duplicates, confirmation (AID 493007;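 active = potentiation averaged over duplicate wells exceeding buffer-only control mean by more than 3 SD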;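 for outcome: cells depolarized by a potassium plus thallium sulfate stimulus after compound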); conditions: KCNQ1 cell line, FluxOR thallium flux fluorescence, at 10 µM; active compounds read high, % of reference activator effect, buffer zero
How it was run: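 material = CHO cells stably expressing the KCNQ1 potassium channel | repeats = duplicate wells per compound | measure = percent activation between buffer and R-L3 responses | signal = FluxOR thallium-flux fluorescence, kinetic read | schedule = FluxOR dye loading 90 min, compound exposure 20 min, room temperature | control set = buffer and R-L3 controls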

[3] = target: Potassium voltage-gated channel subfamily KQT member 2 (Rattus norvegicus) (UniProt O88943); test: KCNQ2 thallium flux enhancement – KCNQ2-CHO-K1 cells, selectivity assay for KCNQ1 potentiator project (AID 493009;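 active = mean duplicate potentiation above the buffer control mean plus 5 SD of buffer wells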;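 note: assay conditions were tuned for KCNQ1 rather than KCNQ2 modulators; signal is max minus min fluorescence divided by baseline after thallium stimulus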); conditions: FluxOR thallium flux fluorescence, at 10 µM; active compounds read high, scaled: buffer 0, activator control 100
[4] = target: Potassium voltage-gated channel subfamily KQT member 1 (Homo sapiens) (UniProt P51787); test: KCNQ1 activators by electrophysiology – IonWorks patch clamp, KCNQ1-CHO cells, orthogonal assay for KCNQ1 potentiator project, confirmation (AID 493184;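 active = current rise at least 3 SD above the untreated control mean in each of two repeat wells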;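 for current potentiation: percent change of the same well's current before compound addition so 0% = no change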); conditions: automated patch clamp current, at 10 µM; active compounds read high
How it was run: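 Assay system – CHO cells carrying KCNQ1 · Medium – pH 7.4 external bath · Probe or stimulus – depolarizing pulse to +40 mV from -90 mV · Compound dosing – one dose, 10 µM final · Measured by – automated perforated-patch electrophysiology · Measure – % potentiation of steady-state current relative to pre-compound · Repeats – two replicates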

[5] = target: Potassium voltage-gated channel subfamily E member 1 (Homo sapiens) + Potassium voltage-gated channel subfamily KQT member 1 (Homo sapiens) (UniProt P15382+P51787); test: KCNQ1-E1 channel activation – thallium flux, CHO-K1 KCNQ1/E1 cells, selectivity assay for KCNQ1 potentiator project, confirmation (AID 493186;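 active = mean duplicate activation above the buffer control mean plus 5 SD of those controls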); conditions: FluxOR thallium flux, at 10 µM; active compounds read high
How it was run: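 Assay system: CHO-K1 cells with KCNQ1/E1 | Dosing: Single compound concentration per well | Incubation: Dye 90 min, compound 20 min, room temperature | Measured by: FluxOR Tl+ flux fluorescence, kinetic read | Controls: Buffer low control, R-L3 high control | Replicates: Duplicate wells per compound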

Chain of Potassium voltage-gated channel subfamily E member 1 (Homo sapiens) + Potassium voltage-gated channel subfamily KQT member 1 (Homo sapiens) (P51787 whole entry, looked up): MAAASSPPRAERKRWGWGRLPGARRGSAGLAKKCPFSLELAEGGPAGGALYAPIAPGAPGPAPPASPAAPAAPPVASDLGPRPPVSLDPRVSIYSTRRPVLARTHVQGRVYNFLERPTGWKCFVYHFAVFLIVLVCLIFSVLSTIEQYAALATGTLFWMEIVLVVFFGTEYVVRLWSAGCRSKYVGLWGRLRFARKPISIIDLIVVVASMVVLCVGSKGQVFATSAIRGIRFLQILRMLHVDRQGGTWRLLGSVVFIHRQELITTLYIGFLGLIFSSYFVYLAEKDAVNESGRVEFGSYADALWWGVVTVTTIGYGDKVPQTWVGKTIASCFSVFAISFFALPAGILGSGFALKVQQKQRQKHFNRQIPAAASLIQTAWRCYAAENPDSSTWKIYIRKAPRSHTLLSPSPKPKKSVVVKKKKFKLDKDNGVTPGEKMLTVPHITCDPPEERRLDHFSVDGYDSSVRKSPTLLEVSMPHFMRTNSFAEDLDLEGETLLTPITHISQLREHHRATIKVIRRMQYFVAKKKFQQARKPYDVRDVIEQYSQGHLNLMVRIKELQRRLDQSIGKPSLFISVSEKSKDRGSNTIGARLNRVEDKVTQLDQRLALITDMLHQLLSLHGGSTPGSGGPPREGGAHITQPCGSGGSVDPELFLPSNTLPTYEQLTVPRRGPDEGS
Chain of Potassium voltage-gated channel subfamily KQT member 2 (Rattus norvegicus) (O88943 whole entry, looked up): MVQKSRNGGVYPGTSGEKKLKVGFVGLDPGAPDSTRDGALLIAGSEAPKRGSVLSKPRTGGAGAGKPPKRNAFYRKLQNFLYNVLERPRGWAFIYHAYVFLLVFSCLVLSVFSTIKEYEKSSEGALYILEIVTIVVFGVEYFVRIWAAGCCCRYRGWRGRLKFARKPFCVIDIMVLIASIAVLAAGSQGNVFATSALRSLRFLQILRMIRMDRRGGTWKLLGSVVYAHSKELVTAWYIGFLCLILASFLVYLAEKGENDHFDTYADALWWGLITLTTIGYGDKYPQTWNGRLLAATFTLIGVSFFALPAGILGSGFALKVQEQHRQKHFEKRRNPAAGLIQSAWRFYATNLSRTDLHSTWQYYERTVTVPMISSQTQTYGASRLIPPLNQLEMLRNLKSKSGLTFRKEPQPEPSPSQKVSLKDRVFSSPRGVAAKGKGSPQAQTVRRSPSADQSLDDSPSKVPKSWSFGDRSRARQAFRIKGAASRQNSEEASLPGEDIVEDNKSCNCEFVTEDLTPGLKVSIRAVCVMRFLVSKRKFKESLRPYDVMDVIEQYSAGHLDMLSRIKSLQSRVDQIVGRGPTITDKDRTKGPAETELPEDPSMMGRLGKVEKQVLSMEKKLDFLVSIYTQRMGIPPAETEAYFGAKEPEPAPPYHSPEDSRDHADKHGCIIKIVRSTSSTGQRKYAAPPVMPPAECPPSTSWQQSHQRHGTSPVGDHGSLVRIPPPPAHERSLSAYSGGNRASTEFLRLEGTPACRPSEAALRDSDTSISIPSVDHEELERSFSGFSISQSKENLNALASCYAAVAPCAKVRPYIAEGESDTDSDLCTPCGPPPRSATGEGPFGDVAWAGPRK
Chain of Potassium voltage-gated channel subfamily KQT member 1 (Homo sapiens) (P51787 whole entry, looked up): as the sequence (P51787 whole entry, looked up) above

Row | SMILES | outcome [1] | outcome [2] | outcome [3] | outcome [4] | outcome [5] | potentiation [2] | current potentiation [4] | potentiation [3]
1 | O=C(CC(c1ccccc1)c1ccccc1)Nc1ncn[nH]1 | inactive | inactive | inactive | inactive | inactive | – | – | –
2 | Cc1ccc(C(=O)C2=C(O)C(=O)N(CCCN3CCOCC3)C23C(=O)N(C)c2ccccc23)o1 (stereo not given) | inactive | inactive | inactive | inactive | inactive | – | – | –
3 | CC1(C)CC(Nc2ccc(Nc3ccccc3)cc2)CC(C)(C)N1 | inactive | – | inactive | inactive | inactive | 23.5% (active) | – | –
4 | CN(C)CCNc1ncnc2c1sc1nc(N3CCOCC3)c3c(c12)CC(C)(C)SC3 | inactive | inactive | inactive | inactive | inactive | – | – | –
5 | Cc1cccc(NC(=O)C2CCCN2S(=O)(=O)c2ccc(Cl)cc2)n1 (stereo not given) | inactive | inactive | inactive | inactive | inactive | – | – | –
6 | COc1ccc(Cl)cc1C(=O)NNC(=S)NC(=O)c1cc(-c2ccccc2)nc2ccccc12 | inactive | inactive | inactive | inactive | inactive | – | – | –
7 | CCCn1c(N)c(C(=O)CSc2nc3ccccc3c(=O)n2Cc2ccccc2)c(=O)[nH]c1=O | inactive | inactive | inactive | inactive | inactive | – | – | –
8 | COc1ccc(C2SCC(=O)N2c2nc3ccccc3s2)cc1 (stereo not given) | inactive | inactive | inactive | – | inactive | – | 26.4% (active) | –
9 | CN1CCN(C(c2ccc(Cl)cc2)c2cc(Cl)c3cccnc3c2O)CC1 (stereo not given) | inactive | inactive | inactive | inactive | inactive | – | – | –
10 | O=C(NCc1ccccc1)c1ccc2c(c1)C(=O)N(Cc1cccnc1)C2=O | inactive | – | inactive | inactive | inactive | 17.5% (active) | – | –
11 | Cc1cc(/C=N/NC(=O)C(O)(c2ccccc2)c2ccccc2)c(C)n1-c1ccccc1 | inactive | inactive | inactive | inactive | inactive | – | – | –
12 | Cc1ccc(C(=O)NC(=S)N2CCN(c3cc(C)ccc3C)CC2)cc1 | inactive | – | inactive | inactive | inactive | 50% (active) | – | –
13 | O=C(c1ccc(-c2ccccc2)cc1)C1CCCN(C(=O)Cn2cncn2)C1 (stereo not given) | inactive | inactive | inactive | inactive | inactive | – | – | –
14 | CC(C)Oc1cccc(C(=O)NC(=S)N2CCN(c3ccc(C(F)(F)F)cc3[N+](=O)[O-])CC2)c1 | inactive | – | – | inactive | inactive | 35.5% (active) | – | 144% (active)
15 | OCCNCc1cc(Br)ccc1OCc1ccccc1Cl | inactive | inactive | inactive | inactive | inactive | – | – | –
16 | COc1cccc(C2C3=C(N=c4s/c(=C\c5ccc(OCC(=O)O)cc5)c(=O)n42)c2ccccc2CC3)c1 (stereo not given) | inactive | – | inactive | inactive | inactive | 53% (active) | – | –
17 | COc1ccc(-c2nc(=S)c3c([nH]2)Oc2ccc(C)cc2C3)cc1O | inactive | – | inactive | inactive | inactive | 28.5% (active) | – | –
18 | COc1ccc(CNC(=O)CSc2nc3ccc(OC)cc3[nH]2)cc1 | inactive | inactive | inactive | inactive | inactive | – | – | –
19 | Cc1[nH][nH]c(=O)c1C(c1ccc(-c2ccc(Cl)c(Cl)c2)o1)c1c(C)[nH][nH]c1=O | inactive | – | inactive | inactive | inactive | 30% (active) | – | –
20 | CCOC(=O)COc1cc(-n2c(=S)[nH]c3cc(OC)c(OC)cc3c2=O)c(Cl)cc1Cl | inactive | – | inactive | inactive | inactive | 31.5% (active) | – | –
21 | CS(=O)(=O)c1ccc(C(=O)OCc2nnc(-c3ccccc3)o2)cc1[N+](=O)[O-] | inactive | inactive | inactive | inactive | inactive | – | – | –
22 | CCN(CC)CCSc1nc2ccccc2c(=S)n1-c1ccccc1 | inactive | inactive | inactive | inactive | inactive | – | – | –
23 | O=C(O)CCCN1C(=O)/C(=C/c2ccc(-c3nc4ccccc4s3)o2)SC1=S | inactive | – | – | inactive | inactive | 21.5% (active) | – | 143% (active)
24 | CS(=O)(=O)c1ccc(Cl)c(NC(=O)c2cc(S(=O)(=O)N3CCOCC3)ccc2N2CCCC2)c1 | inactive | inactive | inactive | inactive | inactive | – | – | –
25 | O=C(NC(=S)Nc1cc(C(F)(F)F)ccc1N1CCOCC1)c1sc2ccccc2c1Cl | inactive | inactive | inactive | inactive | inactive | – | – | –
26 | S=c1[nH]c(-c2cccs2)cn1-c1ccccc1 | inactive | – | – | inactive | inactive | 26% (active) | – | 151% (active)
27 | Cc1ccc2[nH]c(=O)c(CN(CCCN(C)C)C(=S)NCCc3ccccc3)cc2c1 | inactive | inactive | inactive | inactive | inactive | – | – | –
28 | CCN1CCN(c2ccc(S(=O)(=O)N3CCCC3)cn2)CC1 | inactive | inactive | inactive | inactive | inactive | – | – | –
29 | CCOC(=O)Cc1csc(NC(=S)NC(=O)c2ccc(Cl)cc2)n1 | inactive | inactive | inactive | inactive | inactive | – | – | –
30 | COC(=O)N/N=C/c1cc(C)n(-c2ccc(Br)cc2)c1C | inactive | inactive | inactive | inactive | inactive | – | – | –
